Kir21 inh: Kir2.1 (mouse) channel inhibition | P35561 | HEK293-Kir2.1, FluxOR thallium flux fluorescence; stronger effect = lower value | B-score at 10 µM | 310,000 tested, 0.85% active | AID 1672;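 active means fluorescence ratio B-score at or below minus 3 SD of library scores, with starting-brightness B-score within 2 SD, cut at about -4.2 in these data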;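 further: channel flux triggered by added potassium and thallium sulfate stimulus; B-score of peak minus minimum fluorescence over baseline after thallium stimulus; more negative B-score means stronger Kir2.1 block with less thallium influx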
KCNQ1 act: potentiates or activates the human KCNQ1 potassium channel | P51787 | 310,000 tested, 0.35% active | B-score at 10 µM | CHO-K1 KCNQ1, thallium flux FluxOR fluorescence; stronger effect = higher value;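 active means fluorescence ratio B-score, a plate-corrected score, at least three library SD, with initial intensity B-score within 5 SD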
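Test system: CHO-K1 cells stably expressing KCNQ1 / Medium: assay buffer / Also added: depolarizing K+/Tl+ stimulus, K2SO4 and Tl2SO4 each 12.5 mM in 5x stock / Incubation: 90 min dye loading and 20 min compound exposure, both at room temperature / Signal: thallium influx via FluxOR fluorescence, kinetic imaging / Evaluation: B score of baseline-normalized fluorescence ratio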
KCNK3 block: human KCNK3 channel inhibition, primary screen; CHO-KCNK3 thallium flux, FluxOR fluorescence; stronger effect = lower value; B-score at 10 µM; 340,000 tested, 0.84% active;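 active means B-score under library mean minus 4 SD, starting fluorescence ratio at most library mean plus 5 SD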;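 further: more negative B-score means stronger inhibition of thallium flux through KCNK3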
KCNQ1 block: human KCNQ1 channel inhibition | B-score at 10 µM | CHO-K1 KCNQ1, FluxOR thallium flux fluorescence; stronger effect = higher value | 310,000 tested, 1.3% active;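 active means compounds whose thallium flux B-score, printed positive for inhibition, exceeds three library SD while starting fluorescence stays within three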;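 further: channel opened by potassium depolarization with thallium stimulus after 20 min compound exposure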
KCNK9 inh: blocks the human KCNK9 two-pore domain potassium channel; Q9NPC2; HEK293 KCNK9, FluxOR thallium flux fluorescence; stronger effect = lower value; B-score at 10 µM; 310,000 tested, 1.2% active;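 active means ratio B-score over 3 SD below the library mean, with starting fluorescence within 5 SD of its mean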;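 further: negative B-score means less thallium flux so channel inhibition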
hERG rescue: shields human hERG channel from block by proarrhythmic agents | Q12809 | CHO-hERG, FluxOR thallium flux, dofetilide IC70 present | activation (rescue from dofetilide block), less the hit threshold, % at 10 µM | 310,000 tested, 0.51% active;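 active means activation above the mean of controls blocked by dofetilide plus 5 SD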;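 further: thallium influx through hERG after potassium depolarization seen as dye fluorescence rise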
KCNQ1 inh valid: reconfirmed blocker of the human KCNQ1 potassium channel; AID 588353; KCNQ1 cell line, FluxOR thallium flux fluorescence; inhibition, % at 10 µM; 1,600 tested, 93% active; shares compounds with KCNQ1 block;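 active means primary screen active, with duplicate mean exceeding buffer control mean plus 3 SD of buffer wells, cut at about 28% in these data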
CHO Tl flux: counter-screen for KCNQ1 inhibitors: effect in parental CHO cells | shares compounds with KCNQ1 block | parental CHO-K1, FluxOR thallium flux fluorescence ratio; stronger effect = lower value; zero means no signal rise above baseline | fluorescence ratio (Tl flux) at 10 µM | 1,600 tested, 21% active;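 active means mean of duplicate thallium-flux fluorescence ratios in parental host cells more than 5 SD below the buffer control mean, cut at about 0.38 in these data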;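 further: ratio is peak minus minimum fluorescence divided by baseline fluorescence; actives read low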
KCNQ1 ephys val: blocks human KCNQ1 current in automated patch clamp; shares compounds with KCNQ1 block; KCNQ1-CHO cells; calls only at 10 µM; 490 tested, 20% active; AID 624120;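 active means KCNQ1 current drop exceeding 3 SD of negative control wells, seen in both duplicate runs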;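 further: steady state current during a 2 s step from -80 to +40 mV; negative values mean current inhibition and positive values mean potentiation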
KCNQ2 inh: selectivity of KCNQ1 inhibitors: inhibition of rat KCNQ2 channel. shares compounds with KCNQ1 block. KCNQ2 cells, FluxOR thallium flux fluorescence. inhibition, % at 10 µM. 1,600 tested, 71% active. AID 651746;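 active means mean percent inhibition of the KCNQ2 thallium signal more than 5 SD above the buffer-only control wells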;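 further: KCNQ2 expressed in CHO cells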
KCNQ1-KCNE1 inh: KCNQ1 inhibitor that also blocks human KCNQ1/KCNE1 channel. shares compounds with KCNQ1 block. KCNQ1/KCNE1 cells, FluxOR thallium flux fluorescence. inhibition, % at 10 µM. 1,600 tested, 77% active;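 active means mean percent inhibition of duplicate wells above the buffer-only control mean plus 3 SD of those controls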
Target sequence (P51787 whole entry, looked up): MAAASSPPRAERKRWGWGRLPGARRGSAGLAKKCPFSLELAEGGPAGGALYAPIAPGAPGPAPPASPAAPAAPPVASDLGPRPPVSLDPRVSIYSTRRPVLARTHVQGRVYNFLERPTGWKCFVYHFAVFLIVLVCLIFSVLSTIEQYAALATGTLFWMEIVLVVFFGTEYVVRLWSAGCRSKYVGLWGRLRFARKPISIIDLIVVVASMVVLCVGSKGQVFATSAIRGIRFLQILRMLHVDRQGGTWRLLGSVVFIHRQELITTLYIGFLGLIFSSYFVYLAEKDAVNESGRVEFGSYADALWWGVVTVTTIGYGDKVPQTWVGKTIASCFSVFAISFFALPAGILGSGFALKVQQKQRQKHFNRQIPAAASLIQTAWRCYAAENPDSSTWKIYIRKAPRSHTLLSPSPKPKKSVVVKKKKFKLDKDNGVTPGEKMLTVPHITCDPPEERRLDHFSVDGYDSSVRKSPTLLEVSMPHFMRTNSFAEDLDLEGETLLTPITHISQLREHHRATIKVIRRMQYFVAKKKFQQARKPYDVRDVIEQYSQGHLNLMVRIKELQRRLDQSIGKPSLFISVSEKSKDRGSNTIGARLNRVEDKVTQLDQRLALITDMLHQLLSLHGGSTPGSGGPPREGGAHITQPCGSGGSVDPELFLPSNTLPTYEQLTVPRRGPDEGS
A number is an active result; . = inactive; / = not tested or not shown; + = active, no number. A selection: hits, their analogues and other compounds. The true share with any hit is near 3.7%.

SMILES | Kir21 inh | KCNQ1 act | KCNK3 block | KCNQ1 block | KCNK9 inh | hERG rescue | KCNQ1 inh valid | CHO Tl flux | KCNQ2 inh | KCNQ1-KCNE1 inh | others
CC(C)(C)c1cc(N)n2nc(C(C)(C)C)cc2n1 | . | . | . | 11 | . | . | 96.5 | . | . | 122.5% | KCNQ1 ephys val=+
O=C(Nc1ccccc1)C1C(c2ccccc2)C1(Cl)Cl (centres undefined) | . | . | . | 14 | . | . | 102 | . | 101% | 136% | KCNQ1 ephys val=+
CCC(C)c1ccc(NC(=S)NCc2ccccc2OC)cc1 (centres undefined) | . | . | . | 9 | . | . | 61.5 | . | 69.3% | 65.5%
O=C(Nc1cccnc1)Nc1ccc(F)c(Cl)c1 | . | . | . | 6 | . | . | . | . | . | .
CCCn1cnnc1CNC(=O)C1CCC(=O)N(CCc2ccc(OC)cc2)C1 (centres undefined) | . | . | . | . | . | . | / | / | / | /
CCc1nn(C(C)C(=O)N2CCN(c3ccc(OC)cc3)CC2)c(=O)c2cc3occc3n12 (centres undefined) | . | . | . | . | . | . | / | / | / | /
Cc1cccc(-n2cc(-c3ccc([N+](=O)[O-])cc3)[nH]c2=S)c1 | . | . | . | . | . | . | / | / | / | /
C=CCSc1nsc(NC(=O)Nc2ccc(F)cc2)n1 | . | . | . | 14 | . | . | 64 | . | . | .
CCOC(=O)c1nn(-c2ccc(Cl)cc2)c2nnc(Cc3ccccc3)c(=O)n12 | . | . | . | . | . | . | / | / | / | /
Cn1c(C(=O)Nc2ccc3c(c2)OCCO3)cc2sccc21 | . | . | . | . | . | . | / | / | / | /
CCN(CC)C(=O)/C=C/c1ccccc1 | / | / | . | / | / | / | / | / | / | /
CN(c1ccc([N+](=O)[O-])cc1/C=N/NC(=O)COc1ccccc1)C1CCCCC1 | . | . | . | . | . | . | / | / | / | /
Nc1ccc2nc3c(=O)n(C4CCCCC4)c(=O)[nH]c3nc2c1 | . | . | . | 24 | . | . | + | 0.1 | . | .
Cc1cc(C)c2sc(NC(=O)C3=COCCO3)nc2c1 | . | . | . | . | . | . | / | / | / | /
CCN(CC(O)c1cccc(O)c1)C(=O)C12CC3CC(CC(C3)C1)C2 (centres undefined) | . | . | . | 6 | . | . | 66.0 | . | 77.3% | 43.0%
CCc1nc(Nc2cc(OC)ccc2OC)c2oc3ccccc3c2n1 | . | . | . | . | . | . | / | / | / | /
O=c1[nH]c(=O)n(-c2ccc(F)cc2)c2c1C(C(F)(F)F)(C(F)(F)F)N=C(c1ccc(F)cc1)N2 | . | . | . | 6 | . | . | 57 | . | 64% | .
COC(=O)c1c(C)[nH]c(C(=O)OCc2csc(CC(=O)Nc3ccccc3C)n2)c1C | / | / | . | / | / | / | / | / | / | /
Oc1ccccc1N1CCN(c2ncnc3scc(-c4ccccc4)c23)CC1 | . | . | . | 6 | -8 | . | 112 | . | 91% | 156% | KCNQ1 ephys val=.
O=C(NC(c1cccnc1)C(F)(F)F)c1cc(COc2ccc3c(c2)CCCC3)on1 (centres undefined) | . | . | . | 16 | . | . | 138 | 0.36 | 118% | +
S=C(NCc1ccc(Cl)cc1)Nc1ccncc1 | . | . | . | 11 | . | . | 144 | . | 98% | 136% | KCNQ1 ephys val=+
CCC1CCCCN1C(=O)c1cc(COc2ccc3ncccc3c2)on1 (centres undefined) | . | . | -8.97 | 12 | . | . | 123.5 | . | 86.3% | 112.5%
CCCCOc1ccc(CSCCN)cc1Cl | . | . | . | 6 | . | . | 68 | . | . | 103%
COc1ccc(OCC(=O)Nc2cc(NC(=O)COc3ccc(OC)cc3)cc(C(=O)O)c2)cc1 | . | . | . | . | . | . | / | / | / | /
O=C(CSc1nnc(Cn2c(=O)sc3ccccc32)n1-c1ccccc1)Nc1nccs1 | . | . | . | . | . | . | / | / | / | /
SMILES | Kir21 inh | KCNQ1 act | KCNK3 block | KCNQ1 block | KCNK9 inh | hERG rescue | KCNQ1 inh valid | CHO Tl flux | KCNQ2 inh | KCNQ1-KCNE1 inh | others
CCOc1cc(CNc2ccccc2)cc(Br)c1OCC(=O)NC(C)(C)C | . | . | . | . | . | . | / | / | / | /
Nc1ccc2nc(-c3ccccc3)c(-c3ccccc3)nc2c1 | . | . | . | 15 | . | . | 148 | 0.21 | . | .
O=C1c2nccnc2C(=O)N1c1ccc(C(F)(F)F)cc1 | . | . | . | . | . | . | / | / | / | /
COc1ccc(Nc2cc(C)nc(NCc3ccccc3)n2)cc1 | -14 | . | . | 8 | . | . | 124 | 0.37 | 89% | 98%
CSCC(C)N1CCC(CCC(=O)NC2CC2)CC1 (centres undefined) | . | . | . | . | . | . | / | / | / | /
CC(=O)C[C@H]1c2cc(C(F)(F)F)ccc2S(=O)(=O)N1c1ccccc1 | . | . | . | . | . | . | / | / | / | /
O=C(Nc1ccncc1)Nc1cccc(F)c1 | . | . | . | 8 | . | . | 48.5 | . | . | 42.0%
Cc1ccc(S(=O)(=O)N2[C@@H](c3ccccc3F)C(C(=O)O)=CC[C@H]2c2cccc(Cl)c2)cc1 | / | / | . | / | / | / | / | / | / | /
CN(c1ccccc1)S(=O)(=O)c1ccc(Cl)c(C(=O)Nc2ccncc2)c1 | / | / | . | / | / | / | / | / | / | /
O=C(c1cc(-c2ccccc2)nn1-c1ccccc1)N1CCN(S(=O)(=O)c2ccc(F)cc2)CC1 | . | . | . | 6 | . | . | 57 | . | 81% | 37%
Cc1ccc(C(=O)Nc2ccc(N3CCN(C)CC3)cc2)c(Cl)c1 | . | . | . | . | . | . | / | / | / | /
COC(=O)Cc1nc(Nc2ccccc2)sc1C | . | . | . | 7 | . | . | 47.0 | . | . | 46.5%
Cc1nc2c(-c3ccccc3)c(C)nn2c(N)c1-c1ccccc1 | . | . | . | 7 | . | . | + | . | . | . | KCNQ1 ephys val=.
C/C(=N\NC(=O)c1ccn(C)n1)c1ccc(NC(=O)C2CCCC2)cc1 | . | . | . | . | . | . | / | / | / | /

From PubChem BioAssay
